Results on nine compounds are retold here after ChEMBL document CHEMBL4038266, “Griseofulvin Derivative and Indole Alkaloids from Penicillium griseofulvum CPCC 400528” (J Nat Prod, 2017).

One experiment deals with Staphylococcus aureus. Briefly: Antibacterial activity against Staphylococcus aureus after 18 hrs by broth microdilution method. In kind it is functional. The gist of the method:
(§1)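 Broth microdilution per CLSI, using ATCC standard strains. Final compound concentrations ran from 0.125 to 256 μg/mL. Plates were incubated at 37 °C for 18 h. MIC was taken as the lowest concentration preventing visible bacterial growth. Levofloxacin served as the positive control.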
On the technique in general: In broth dilution the organism is exposed to a series of concentrations in liquid medium.

For experiment [1], the system named is Human immunodeficiency virus 1. Briefly: Antiviral activity against VSV pseudotyped HIV1 infected in SupT1 cells after 48 hrs by luciferase reporter gene assay. The format is functional, cell-based. The settings on record: Human immunodeficiency virus 1, SUP-T1, 48 h. The gist of the method: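 VSV-G pseudotyped HIV-1 produced by cotransfecting 293T cells (2 × 10^5/mL) with 0.6 μg pNL-Luc-E and 0.4 μg pHIT/G. Supernatant harvested after 48 h, 0.45 μm filtered, and capsid quantified by p24 antigen-capture ELISA. SupT1 cells infected at MOI 1 with or without compound, 37 °C, 48 h. Inhibition read by firefly luciferase. Efavirenz positive control.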
On the technique in general: Reporter assays use an easily measured gene product as a stand-in for the process of interest.

For the next experiment, the system named is Escherichia coli. Kind of experiment: Antibacterial activity against Escherichia coli after 18 hrs by broth microdilution method. The format is functional. The gist of the method:
as §1

SMILES strings stand for the structures.

Regarding `CC(=O)[C@@]1(O)C(=O)N2C(C)(C)[C@@H]3Cc4cccc5c4[C@@]4(O[C@@]1(O)[C@@]2(O)[C@H]34)C(=O)N5`, the MIC against Staphylococcus aureus and against Escherichia coli was above 64 µg/mL each time. The IC50 in experiment [1] was 70.1 µM.

In the case of `COc1ccc2c3c1C(=O)CC(C)(C)N3C(=O)[C@]21C[C@]2([N+](=O)[O-])CN3CCC[C@H]3C[C@@H]2C1(C)C`, the MIC against Staphylococcus aureus and in the experiment on Escherichia coli was above 64 µg/mL throughout. The compound further yielded an IC50 in experiment [1] of 57.7 µM.

Consider `Cc1cc(=O)n2c(n1)-c1c(cc3cccc4c3c1C(=O)N4)C2(C)C`, for which the MIC with Staphylococcus aureus and against Escherichia coli was above 64 µg/mL in each case. The same compound showed an IC50 in experiment [1] of 20.5 µM.

Turning to `CN1C(=O)c2c3c(cc4cccc1c24)C(C)(C)NC3=O`, the MIC in the experiment on Staphylococcus aureus and in the experiment on Escherichia coli was above 64 µg/mL in each case. This compound also gave an IC50 in experiment [1] of 12.6 µM.

For the compound `COc1cc(O)c2c(=O)c3c(C)cc(O)cc3oc2c1`, the MIC with Staphylococcus aureus and with Escherichia coli was above 64 µg/mL in each case. Also, the IC50 in experiment [1] was 79.4 µM.

With `COC1=CC(=O)C[C@@H](C)[C@]12Oc1cc(OC)cc(OC)c1C2=O`, the MIC with Staphylococcus aureus and in the experiment with Escherichia coli was above 64 µg/mL in each case. In addition, in experiment [1], the IC50 came to 89.7 µM.

On to `COc1cc(OC)c2c(c1Cl)O[C@@]1(C(=O)C=C(NCCC(C)C)C[C@H]1C)C2=O`, for which the MIC in the experiment with Staphylococcus aureus and against Escherichia coli was above 64 µg/mL throughout. This compound also returned an IC50 in experiment [1] of 33.2 µM.

As to `Cc1cc(=O)n2c(n1)-c1c(cc3cccc4c3c1C(=O)N4C)C2(C)C`, the MIC against Staphylococcus aureus and in the experiment with Escherichia coli was above 64 µg/mL throughout. The compound further came in with an IC50 in experiment [1] of 77.9 µM.

Regarding `COC1=CC(=O)C[C@@H](C)[C@]12Oc1c(Cl)c(OC)cc(OC)c1C2=O` [GRISEOFULVIN], the MIC against Staphylococcus aureus and against Escherichia coli was above 64 µg/mL throughout. The compound also displayed an IC50 in experiment [1] of 87.1 µM.

For orientation: MIC means the least concentration at which growth counts as inhibited. A higher MIC goes with a less susceptible organism. Broadly, the IC50 is the point on the concentration scale where inhibition reaches its midpoint.
